Legend:
[1] = target: Cholecystokinin receptor type A (Homo sapiens) (UniProt P32238); assay: Displacement of [125I]CCK-8s from human CCKA at 10 uM relative to control
Summary of the method: (§1)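 Outsourced CNS panel of 55 receptor binding assays run by Cerep. Compound tested at 10 μM, the default primary-binding concentration, with inhibition expressed relative to control. Inhibition above 50% taken as a significant effect.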

[2] = target: Neuromedin-K receptor (Homo sapiens) (UniProt P29371); assay: Displacement of [3H]-SR142801 from human NK3 receptor at 10 uM relative to control; summary of the method: as §1
Chain of Neuromedin-K receptor (Homo sapiens) (P29371 whole entry): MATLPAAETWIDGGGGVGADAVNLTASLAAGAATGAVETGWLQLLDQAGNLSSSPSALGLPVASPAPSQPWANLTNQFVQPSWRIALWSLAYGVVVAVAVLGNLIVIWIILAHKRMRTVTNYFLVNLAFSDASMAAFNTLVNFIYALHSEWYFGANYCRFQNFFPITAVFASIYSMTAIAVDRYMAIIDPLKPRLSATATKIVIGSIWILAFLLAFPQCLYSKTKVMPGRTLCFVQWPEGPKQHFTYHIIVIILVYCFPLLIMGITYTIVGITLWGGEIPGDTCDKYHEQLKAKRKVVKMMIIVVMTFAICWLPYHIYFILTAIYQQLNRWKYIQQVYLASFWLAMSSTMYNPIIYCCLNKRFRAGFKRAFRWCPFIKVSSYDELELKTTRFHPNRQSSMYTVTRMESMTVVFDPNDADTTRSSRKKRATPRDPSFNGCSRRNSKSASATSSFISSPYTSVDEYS

[3] = Ratio of drug level in Sprague-Dawley rat brain to plasma at 0.5 mg/kg iv after 1 hrs; assay type: ADME, organism-based; parameters: dose 0.5 mg/kg, route intravenous; details: read-out: BPR
[4] = target: T1, Sodium-dependent noradrenaline transporter (Homo sapiens, UniProt P23975); details: 10 uM
T1 sequence (P23975 whole entry): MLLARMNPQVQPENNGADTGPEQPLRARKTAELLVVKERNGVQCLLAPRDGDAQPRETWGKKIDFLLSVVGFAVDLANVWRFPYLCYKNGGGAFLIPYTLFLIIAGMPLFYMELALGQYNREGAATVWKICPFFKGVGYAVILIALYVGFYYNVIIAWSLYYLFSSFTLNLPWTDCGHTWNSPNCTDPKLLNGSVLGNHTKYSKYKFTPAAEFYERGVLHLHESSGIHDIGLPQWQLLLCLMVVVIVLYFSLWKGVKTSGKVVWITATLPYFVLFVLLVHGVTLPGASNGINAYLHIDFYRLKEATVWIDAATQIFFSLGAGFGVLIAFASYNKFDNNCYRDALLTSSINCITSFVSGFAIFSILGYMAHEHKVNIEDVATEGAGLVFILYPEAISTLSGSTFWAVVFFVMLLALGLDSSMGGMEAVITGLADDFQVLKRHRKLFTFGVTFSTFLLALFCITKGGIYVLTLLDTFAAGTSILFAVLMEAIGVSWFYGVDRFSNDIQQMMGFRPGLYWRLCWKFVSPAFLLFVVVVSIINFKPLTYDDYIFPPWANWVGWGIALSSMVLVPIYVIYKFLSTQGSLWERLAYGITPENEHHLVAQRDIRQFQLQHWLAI

[5] = species: Homo sapiens; assay: Displacement of [3H]GABA from GABA receptor (unknown origin) at 10 uM relative to control; summary of the method: as §1
[6] = Ratio of drug level in Sprague-Dawley rat brain to plasma at 0.5 mg/kg iv after 4 hrs; assay type: ADME, organism-based; parameters: dose 0.5 mg/kg, route intravenous; details: read-out: BPR
[7] = target: Beta-1 adrenergic receptor (Homo sapiens) (UniProt P08588); assay: Displacement of [3H]CGP-12177 from human beta1-adrenergic receptor at 10 uM relative to control; summary of the method: as §1
Chain of Beta-1 adrenergic receptor (Homo sapiens) (P08588 whole entry, looked up): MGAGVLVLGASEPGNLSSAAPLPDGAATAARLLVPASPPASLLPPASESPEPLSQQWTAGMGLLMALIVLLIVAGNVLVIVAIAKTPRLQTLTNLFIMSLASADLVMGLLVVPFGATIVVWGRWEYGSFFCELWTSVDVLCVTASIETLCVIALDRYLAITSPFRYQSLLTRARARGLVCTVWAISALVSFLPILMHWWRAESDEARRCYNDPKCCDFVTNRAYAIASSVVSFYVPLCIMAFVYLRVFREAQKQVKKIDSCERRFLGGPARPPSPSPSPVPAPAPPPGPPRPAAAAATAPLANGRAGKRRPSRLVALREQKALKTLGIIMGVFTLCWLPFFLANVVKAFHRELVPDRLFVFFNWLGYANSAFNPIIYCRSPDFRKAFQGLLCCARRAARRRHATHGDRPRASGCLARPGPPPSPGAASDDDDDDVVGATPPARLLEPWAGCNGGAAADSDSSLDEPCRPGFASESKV

[8] = species: Homo sapiens; assay: Inhibition of Kv channel (unknown origin) at 10 uM by [125I]alpha-dendrotoxin binding assay relative to control
Summary of the method: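 Radioligand binding was run at a contract laboratory as part of a 55-target CNS receptor panel. Test concentration was 10 μM. Inhibition of specific binding was expressed relative to control, and inhibition greater than 50% was taken as significant.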

[9] = Oral bioavailability in Sprague-Dawley rat at 2 mg/kg; assay type: ADME, organism-based; details: in vivo
[10] = Mean residence time in Sprague-Dawley rat at 2 mg/kg, po; assay type: ADME, organism-based; parameters: dose 2 mg/kg, route oral; details: in vivo
[11] = Acute toxicity in KM mouse assessed as survival at 600 mg/kg, po up to 14 days (reference value: 100%); assay type: organism-based; parameters: dose 600 mg/kg, route oral; details: in vivo
[12] = system: Salmonella typhimurium; assay: Mutagenic activity in Salmonella typhimurium TA98 assessed as number of reversion mutation at 1000 ug/plate; assay type: toxicity, organism-based; details: salmonella enterica subsp. enterica serovar typhimurium
Summary of the method: (§2)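 Ames reversion test in Salmonella typhimurium TA98 and TA100, with and without rat liver S9 metabolic activation. Compound was dissolved in DMSO and added at 3–5000 μg/plate. Each dose, vehicle and positive control was plated in triplicate, and revertant colonies were counted.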

[13] = target: 5-hydroxytryptamine receptor 1A (Homo sapiens) (UniProt P08908); assay: Displacement of [3H]OHDPAT from human 5-HT1A receptor at 10 uM relative to control; summary of the method: as §1
Chain of 5-hydroxytryptamine receptor 1A (Homo sapiens) (P08908 whole entry): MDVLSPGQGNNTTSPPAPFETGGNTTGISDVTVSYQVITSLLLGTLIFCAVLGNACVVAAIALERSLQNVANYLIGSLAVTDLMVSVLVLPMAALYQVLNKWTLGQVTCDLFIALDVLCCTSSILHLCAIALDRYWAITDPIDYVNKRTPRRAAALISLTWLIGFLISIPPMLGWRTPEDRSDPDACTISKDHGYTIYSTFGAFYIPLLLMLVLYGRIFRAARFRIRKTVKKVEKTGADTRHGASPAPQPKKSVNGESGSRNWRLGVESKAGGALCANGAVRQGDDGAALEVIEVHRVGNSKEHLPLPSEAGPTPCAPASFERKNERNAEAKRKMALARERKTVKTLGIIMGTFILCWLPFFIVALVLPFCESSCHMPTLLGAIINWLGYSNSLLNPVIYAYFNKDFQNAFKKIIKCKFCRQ

[14] = target: Mu-type opioid receptor (Homo sapiens) (UniProt P35372); assay: Displacement of […] from human mu opioid receptor at 10 uM relative to control; summary of the method: as §1
Chain of Mu-type opioid receptor (Homo sapiens) (P35372 whole entry): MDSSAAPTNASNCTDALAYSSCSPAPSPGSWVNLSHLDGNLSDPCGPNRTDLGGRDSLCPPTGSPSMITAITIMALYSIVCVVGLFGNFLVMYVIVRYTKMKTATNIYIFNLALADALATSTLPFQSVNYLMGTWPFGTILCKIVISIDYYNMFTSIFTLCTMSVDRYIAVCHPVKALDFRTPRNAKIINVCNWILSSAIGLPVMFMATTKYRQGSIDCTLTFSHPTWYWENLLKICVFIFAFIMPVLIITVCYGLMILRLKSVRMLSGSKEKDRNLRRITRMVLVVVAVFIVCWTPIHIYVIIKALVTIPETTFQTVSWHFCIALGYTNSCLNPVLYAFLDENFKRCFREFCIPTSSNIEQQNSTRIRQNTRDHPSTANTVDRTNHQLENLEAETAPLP

[15] = target: Muscarinic acetylcholine receptor M2 (Homo sapiens) (UniProt P08172); assay: Displacement of [3H]AF-DX 384 from human muscarinic M2 receptor at 10 uM relative to control; summary of the method: as §1
Chain of Muscarinic acetylcholine receptor M2 (Homo sapiens) (P08172 whole entry): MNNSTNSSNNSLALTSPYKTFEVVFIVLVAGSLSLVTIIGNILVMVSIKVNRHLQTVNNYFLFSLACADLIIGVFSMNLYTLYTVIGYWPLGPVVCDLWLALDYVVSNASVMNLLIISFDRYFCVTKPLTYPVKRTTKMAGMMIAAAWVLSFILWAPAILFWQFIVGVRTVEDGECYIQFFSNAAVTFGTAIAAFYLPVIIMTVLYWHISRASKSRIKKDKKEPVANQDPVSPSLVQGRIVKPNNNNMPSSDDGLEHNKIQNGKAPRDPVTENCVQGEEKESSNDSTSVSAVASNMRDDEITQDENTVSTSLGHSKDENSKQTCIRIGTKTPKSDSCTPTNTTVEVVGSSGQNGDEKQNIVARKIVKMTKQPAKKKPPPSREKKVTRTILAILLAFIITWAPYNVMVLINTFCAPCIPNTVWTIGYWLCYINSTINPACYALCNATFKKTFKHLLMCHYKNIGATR

[16] = target: Sodium-dependent dopamine transporter (Homo sapiens, UniProt Q01959); assay: Inhibition of [3H]-DA uptake in human dopamine transporter expressed in HEK293 cells by scintillation counting; assay type: cell-based
[17] = AUC (0 to time) in Sprague-Dawley rat at 0.5 mg/kg, iv; assay type: ADME, organism-based; parameters: dose 0.5 mg/kg, route intravenous; details: plasma
Summary of the method: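 Male SD rats, fasted overnight until 6 h post-dose. PO group received single 2 mg/kg with heparinized blood sampled at 5, 15, 30 min, 1, 2, 4, 8, 24 h. IV group received single 0.5 mg/kg via femoral vein with sampling at 5, 15, 30 min, 1, 2, 4 h. Plasma stored at -40 °C, quantified by LC/MS/MS; 24 rats per group.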

[18] = target: D(1A) dopamine receptor (Homo sapiens) (UniProt P21728); assay: Displacement of [3H]SCH23390 from human dopamine D1 receptor at 10 uM relative to control; summary of the method: as §1
Chain of D(1A) dopamine receptor (Homo sapiens) (P21728 whole entry): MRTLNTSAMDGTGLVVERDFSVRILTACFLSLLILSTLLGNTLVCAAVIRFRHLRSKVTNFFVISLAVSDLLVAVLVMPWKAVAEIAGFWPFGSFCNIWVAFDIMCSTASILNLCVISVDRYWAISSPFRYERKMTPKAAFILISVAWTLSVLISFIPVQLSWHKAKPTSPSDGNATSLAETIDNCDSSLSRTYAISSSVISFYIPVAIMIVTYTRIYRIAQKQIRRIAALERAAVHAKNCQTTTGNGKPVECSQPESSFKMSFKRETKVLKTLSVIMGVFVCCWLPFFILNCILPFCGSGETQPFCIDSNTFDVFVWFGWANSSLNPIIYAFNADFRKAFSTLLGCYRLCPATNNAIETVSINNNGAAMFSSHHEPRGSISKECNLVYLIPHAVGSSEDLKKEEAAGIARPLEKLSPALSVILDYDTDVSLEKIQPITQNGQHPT

[19] = Tmax in Sprague-Dawley rat at 2 mg/kg, po; assay type: ADME, organism-based; parameters: dose 2 mg/kg, route oral; details: in vivo
[20] = system: Salmonella typhimurium; assay: Mutagenic activity in Salmonella typhimurium TA100 assessed as number of reversion mutation at 5000 ug/plate; assay type: toxicity, organism-based; details: salmonella enterica subsp. enterica serovar typhimurium; summary of the method: as §2
[21] = system: Rattus norvegicus; assay: Antidepressant activity in rat assessed as reduction in immobility time at 5 mg/kg, po by forced swimming test relative to control; assay type: functional
Summary of the method: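 Male rats dosed orally at 5, 10 or 20 mg/kg alongside vehicle and venlafaxine 30 mg/kg PO groups. 1 h post-dose, each rat placed in a glass cylinder (40 cm × 18 cm) holding 15 cm of 25 ± 1 °C water. Immobility time recorded over a 6 min trial; significant main effects followed by post hoc Fisher's test.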

[22] = system: Salmonella typhimurium; assay: Mutagenic activity in Salmonella typhimurium TA98 assessed as number of reversion mutation at 5000 ug/plate; assay type: toxicity, organism-based; details: salmonella enterica subsp. enterica serovar typhimurium; summary of the method: as §2
[23] = target: L-type calcium channel, verapamil binding site (Homo sapiens, UniProt O60840+Q01668+Q13698+Q13936); assay: Inhibition of human L-type calcium channel verapamil binding site at 10 uM by [3H]D88 binding assay relative to control
Summary of the method: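 Outsourced CNS receptor panel (55 binding assays); compound tested at 10 μM in primary radioligand binding; specific binding inhibition expressed relative to control, with >50% inhibition taken as a significant effect.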

[24] = Drug uptake in Sprague-Dawley rat brain at 0.5 mg/kg iv after 4 hrs; assay type: ADME, organism-based; parameters: dose 0.5 mg/kg, route intravenous; details: read-out: Drug uptake
[25] = target: T1, Sodium-dependent noradrenaline transporter; assay: Inhibition of [3H]-NE uptake in human norepinephrine transporter expressed in HEK293 cells by scintillation counting; assay type: cell-based
[26] = Drug uptake in Sprague-Dawley rat brain at 0.5 mg/kg ip after 2 hrs
[27] = target: 5-hydroxytryptamine receptor 2B (Homo sapiens) (UniProt P41595); assay: Displacement of [125I] (+/-)DOI from human 5-HT2B receptor at 10 uM relative to control; summary of the method: as §1
Chain of 5-hydroxytryptamine receptor 2B (Homo sapiens) (P41595 whole entry): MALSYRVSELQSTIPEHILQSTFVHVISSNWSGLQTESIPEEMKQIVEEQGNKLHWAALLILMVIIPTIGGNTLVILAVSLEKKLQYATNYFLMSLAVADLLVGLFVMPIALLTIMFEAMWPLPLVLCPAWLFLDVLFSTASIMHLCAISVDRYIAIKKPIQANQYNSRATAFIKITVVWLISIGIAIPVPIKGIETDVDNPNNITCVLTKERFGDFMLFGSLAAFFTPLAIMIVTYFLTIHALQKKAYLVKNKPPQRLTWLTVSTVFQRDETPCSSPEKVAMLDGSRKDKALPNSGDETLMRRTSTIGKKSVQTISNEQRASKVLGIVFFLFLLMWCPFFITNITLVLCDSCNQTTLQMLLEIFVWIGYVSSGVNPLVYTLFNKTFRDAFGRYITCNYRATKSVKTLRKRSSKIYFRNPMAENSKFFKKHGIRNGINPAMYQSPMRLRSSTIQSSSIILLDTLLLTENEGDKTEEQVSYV

[28] = Drug uptake in Sprague-Dawley rat plasma at 0.5 mg/kg iv after 0.08 hrs; assay type: ADME, organism-based; parameters: dose 0.5 mg/kg, route intravenous
Summary of the method: (§3)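 Male SD rats, fasted overnight until 6 h post-dose; single 0.5 mg/kg femoral-vein injection; blood drawn into heparin at 5, 15, 30 min, 1, 2 and 4 h; plasma stored at -40 °C; drug levels by LC/MS/MS; noncompartmental parameters.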

[29] = target: Adenosine receptor A1 (Homo sapiens) (UniProt P30542); assay: Displacement of [3H]-DPCPX from human adenosine A1 receptor at 10 uM relative to control; summary of the method: as §1
Chain of Adenosine receptor A1 (Homo sapiens) (P30542 whole entry): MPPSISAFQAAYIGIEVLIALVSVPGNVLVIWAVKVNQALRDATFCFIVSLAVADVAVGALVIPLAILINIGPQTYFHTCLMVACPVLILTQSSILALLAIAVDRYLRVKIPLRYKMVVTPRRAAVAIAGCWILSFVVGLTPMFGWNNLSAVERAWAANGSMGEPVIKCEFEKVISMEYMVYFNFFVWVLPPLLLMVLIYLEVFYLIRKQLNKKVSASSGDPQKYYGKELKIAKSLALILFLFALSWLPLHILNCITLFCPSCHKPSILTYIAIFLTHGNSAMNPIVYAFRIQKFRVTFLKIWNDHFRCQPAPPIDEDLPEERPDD

[30] = Drug uptake in Sprague-Dawley rat plasma at 0.5 mg/kg iv after 2 hrs; assay type: ADME, organism-based; parameters: dose 0.5 mg/kg, route intravenous; summary of the method: as §3
[31] = target: Adrenergic receptor alpha-2 (Homo sapiens) (UniProt P08913+P18825+P18089); assay: Displacement of [3H]-RX-821002 from alpha-2 adrenergic receptor (unknown origin) at 10 uM relative to control; assay type: protein assay; summary of the method: as §1
[32] = Ratio of drug level in Sprague-Dawley rat brain to plasma at 0.5 mg/kg iv after 0.25 hrs; assay type: ADME, organism-based; parameters: dose 0.5 mg/kg, route intravenous; details: read-out: BPR
[33] = target: D(2) dopamine receptor (Homo sapiens) (UniProt P14416); assay: Displacement of [3H]N-Methylspiperone from human dopamine D2S receptor at 10 uM relative to control; summary of the method: as §1
Chain of D(2) dopamine receptor (Homo sapiens) (P14416 whole entry): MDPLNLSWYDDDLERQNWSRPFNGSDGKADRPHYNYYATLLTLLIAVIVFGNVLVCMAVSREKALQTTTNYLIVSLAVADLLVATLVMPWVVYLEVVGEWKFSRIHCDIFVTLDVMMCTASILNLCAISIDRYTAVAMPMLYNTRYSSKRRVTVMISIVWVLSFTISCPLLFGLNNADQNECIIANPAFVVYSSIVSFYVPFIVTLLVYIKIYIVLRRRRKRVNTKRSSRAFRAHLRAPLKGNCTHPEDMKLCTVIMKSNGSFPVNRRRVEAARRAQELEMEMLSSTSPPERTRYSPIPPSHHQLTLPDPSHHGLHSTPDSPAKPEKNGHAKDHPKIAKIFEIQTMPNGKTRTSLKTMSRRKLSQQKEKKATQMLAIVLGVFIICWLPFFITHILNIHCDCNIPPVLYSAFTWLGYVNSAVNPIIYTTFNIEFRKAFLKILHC

Chain of Cholecystokinin receptor type A (Homo sapiens) (P32238 whole entry): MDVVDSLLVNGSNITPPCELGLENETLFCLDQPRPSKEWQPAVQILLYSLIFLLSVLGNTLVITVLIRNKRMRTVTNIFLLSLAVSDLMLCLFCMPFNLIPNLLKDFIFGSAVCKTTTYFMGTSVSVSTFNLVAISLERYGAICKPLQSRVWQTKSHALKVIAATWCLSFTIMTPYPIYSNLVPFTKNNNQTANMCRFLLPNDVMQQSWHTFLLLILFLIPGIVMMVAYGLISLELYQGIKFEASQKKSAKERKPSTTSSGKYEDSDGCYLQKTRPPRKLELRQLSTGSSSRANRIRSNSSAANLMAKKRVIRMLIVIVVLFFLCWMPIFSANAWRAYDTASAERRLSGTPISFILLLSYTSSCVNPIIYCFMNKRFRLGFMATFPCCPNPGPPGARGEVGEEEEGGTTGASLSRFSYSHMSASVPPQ

SMILES: CN(C)CCC(c1ccc(Cl)c(Cl)c1)N1CCOCC1 (stereo not drawn)
- inhibition [1]: 1%
- inhibition [2]: -0.5%
- Kp at 1 h [3]: 12.7
- inhibition [4]: 96.7%
- inhibition [5]: 9.8%
- Kp at 4 h [6]: 11.4
- inhibition [7]: 11%
- inhibition [8]: -3.6%
- bioavailability [9]: 19.4%
- MRT [10]: 3.05 h
- survival at 336 h [11]: 80%
- Activity [12]: 31
- inhibition [13]: -0.8%
- inhibition [14]: 39.7%
- inhibition [15]: 17.7%
- IC50 [16]: 247 nM
- AUC [17]: 78.6 ng·h/mL
- inhibition [18]: 2.2%
- Tmax [19]: 30 min
- Activity [20]: 77
- inhibition in vivo at 5 mg/kg [21]: 31%
- Activity [22]: 12
- inhibition at 10 µM [23]: 41.8%
- concentration at 4 h [24]: 42.2 ng/mL
- IC50 [25]: 478 nM
- concentration at 2 h [26]: 178 ng/mL
- inhibition [27]: 19.2%
- concentration at 0.08 h [28]: 48.5 ng/mL
- inhibition [29]: 8.7%
- concentration at 2 h [30]: 10.9 ng/mL
- inhibition [31]: 9.6%
- Kp at 0.25 h [32]: 22
- inhibition [33]: 4%

Source: ChEMBL document CHEMBL3352559, “Synthesis and pharmacological investigation of aralkyl diamine derivatives as potential triple reuptake inhibitors” (Eur J Med Chem, 2014)
